# Source: PubChem
# Shown are actives, neighbours in structure and some others; about 1.8% of the full set was active somewhere.
# CHRM4 PAM – CHRM4 positive allosteric modulation; 360,000 compounds, 0.4% hits; AID 624126; activation, % at 3 µM; CHO-K1 hM4/Gqi5, Fluo-8 calcium fluorescence, ACh EC20; 0% = ACh EC20, 100% = maximal ACh;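 active = activation above its plate's cutoff, the mean activation of sample wells plus 3 SD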
# M5 PAM – potentiates acetylcholine response at human M5 receptor. P08912. CHO-K1 hM5, Fluo-8 calcium, ACh EC20 PAM; 0% = ACh EC20, 100% = ACh EC100. activation, % at 3 µM. 360,000 compounds, 0.3% hits. AID 624038;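 active = activation above the run cutoff, the mean activation of all test compounds plus 3 SD, cut at about 18% in these data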
#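 Replicates: One well per compound, no replicates | System: Human M5 receptor in CHO-K1 cells | Benchmarks: Low control EC20 acetylcholine (0%), high control EC100 acetylcholine (100%) | Probe or stimulus: Acetylcholine, EC20 level | Times: Fluo-8 loading 80 min at 37 °C plus 30 min room temperature | Signal: Intracellular calcium via Fluo-8 fluorescence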
# M4 antag – CHRM4 antagonism in calcium assay | AID 624125 | 360,000 compounds, 0.73% hits | CHO-hM4 cells, ACh EC80, Fluo-8 calcium fluorescence | P08173 | inhibition, % at 3 µM;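 active = inhibition above its plate's cutoff, the mean inhibition of sample wells plus 3 SD, cut at about 27% in these data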;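 note: 0% = acetylcholine EC80 with DMSO and 100% = DMSO without agonist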
# CHRM4 agonist – agonists of human muscarinic M4 receptor (CHRM4); CHO-K1 hM4/Gqi5, Fluo-8 calcium fluorescence; vehicle 0%, full acetylcholine response 100%; activation, % at 3 µM; 360,000 compounds, 0.14% hits;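 active = activation above the run mean over all test wells plus 3 SD, cut at about 32% in these data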;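 note: peak over basal fluorescence ratio per well then scaled between controls; 0% = DMSO wells and 100% = acetylcholine at EC100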
# M5 antag – blocks acetylcholine activation of human M5 receptor; CHO-hM5 cells, Fluo-8 calcium fluorescence, ACh EC80; inhibition, % at 3 µM; 360,000 compounds, 0.59% hits;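 active = inhibition above a per-plate cutoff, the mean of that plate's test compounds plus 3 SD, cut at about 27% in these data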;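 note: 0% = acetylcholine EC80 with DMSO and 100% = DMSO without agonist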
# CHRM5 agonist – agonists of human muscarinic M5 receptor (CHRM5) | AID 624037 | CHO-K1 hM5 cells, Fluo-8 calcium fluorescence; 0% DMSO wells, 100% maximal acetylcholine response | activation, % at 3 µM | 360,000 compounds, 0.19% hits;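 active = activation above the run's mean over test compounds plus 3 SD, cut at about 23% in these data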;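 note: signal is peak over basal fluorescence ratio across the kinetic read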
# Starred values were filed as active, the others as inactive.
SMILES,CHRM4 PAM,M5 PAM,M4 antag,CHRM4 agonist,M5 antag,CHRM5 agonist
CCN(C(=O)CSc1nc2ccccc2c(=O)n1Cc1ccc(C)cc1)C1CCS(=O)(=O)C1 (stereo unspecified),1,-1,-1,0,5,-4
CCCc1cc(=O)[nH]c(SCC(=O)N(C)CC(=O)Nc2ccc(C)cc2)n1,26*,23*,-17,1,-4,-3
CN(C)CC/C=C1/c2ccccc2Sc2c(O)cc(Cl)cc21,-15,-16,50*,2,98*,-6
CC(=O)N1CCc2cc(S(=O)(=O)N3CCc4ccccc43)ccc21,-4,-9,-16,14,9,-5
CN(C)c1nc(N)ncc1-c1ccc(Oc2ccccc2)cc1,8,-7,-22,2,2,-7
CCNc1nnc(CCn2nc(C)c(Br)c2C)s1,11,24*,2,2,-17,-1
NCCCCCc1nnc(SCc2ccccc2Cl)o1,-26,-18,23,2,28*,-8
CCOC(=O)/C=c1/s/c(=C/c2ccc3cc(OC)ccc3c2)c(=O)n1CC(=O)NCc1ccc2c(c1)OCO2,1,-6,-4,2,38*,39*
O=C(Nc1ccccc1)C1CCCN(C(=O)c2ccc(F)cc2)C1 (stereo unspecified),22*,2,-4,2,1,1
Cc1sc2ncnc(N3CCN(S(=O)(=O)c4ccc(C(C)(C)C)cc4)CC3)c2c1C,6,-3,-6,2,12,2
Cc1ccc(Nc2nc(N)nc(N)c2N=O)cc1Cl,18,-4,-3,11,6,45*
C/C(=N\Nc1ncnc2sc(C)c(C)c12)c1ccccn1,5,22*,-17,2,-22,-1
S=c1c2c(nc3nc[nH]n13)CCC2,-1,18*,3,1,-10,9
CCOC(=O)c1sc(=S)n(-c2ccccc2)c1SC,-18,-11,14,-2,2,-7
COc1ccc(C(=O)N/C(=C\c2ccccc2)C(=O)N2CCOCC2)cc1,19*,-4,-10,2,-6,-1
COc1cccc(CC(=O)NN2C(=O)NC3(CCCCC3)C2=O)c1,14,0,-12,1,-2,0
Nc1ncnc2c1ncn2[C@H]1C[C@H](O)[C@@H](COP(=O)(O)O)O1,-2,1,30*,1,-1,0
COc1ccc(N2CCOCC2)c(NC(=O)c2ccco2)c1,-2,1,2,1,15,-2
Cc1cccc(NC(=O)CN(C)C(C)C(=O)Nc2ccc(S(=O)(=O)N3CCCC3)cc2)c1C (stereo unspecified),-1,3,4,4,-2,1
CC(=O)c1c(C)[nH]c(C(=O)O)c1C,-6,-4,-1,1,2,-7
O=C(c1ccc([N+](=O)[O-])cc1)N1CCN(C(=O)C2CCCCC2)CC1,-1,-5,5,0,8,-4
COc1ccc(/C=C2\SC(=S)NC2=O)cc1OS(=O)(=O)c1ccc(NC(C)=O)cc1,1,-8,-7,3,11,2
CCOC(=O)c1cc2c(c(-c3ccccc3)n1)[C@@H](CCO)N(S(=O)(=O)C(C)(C)C)C2,9,-1,-21,1,-1,2
O=C(Nc1cccc(Cl)c1)Nc1cccc(Cl)c1,-2,-23,3,16,23,-1
COc1ccc(CNC(=O)c2sc(=O)n(Cc3ccccc3C)c2C)cc1,4,-11,-22,24,-3,41*
